High-throughput results: PubChem, The Scripps Research Institute Molecular Screening Center
UHRF1 binding = human UHRF1 methylated DNA binding inhibitors; AID 687016; inhibition, % at 4.4 µM; Q96T88; UHRF1 binding to methylated oligo, TR-FRET; 370,000 tested, 0.75% active; in the data active = inhibition above about 21%;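 note: UHRF1 SRA domain binding a hemimethylated CpG hairpin DNA probe; 0% = median of test compound wells and 100% = reference inhibitor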
Rin1 Abl inh = blocks binding of human Rin1 to Abl; inhibition, % at 7.35 µM; TR-FRET Rin1/Abl binding, biochemical; P00519+Q13671; 360,000 tested, 0.4% active; in the data active = inhibition above about 5%, passing the limit was not always enough
TDP2 absorb = blocks human TDP2 phosphodiesterase activity | O95551 | recombinant TDP2, T5PNP hydrolysis, p-nitrophenol absorbance 415 nm | inhibition, % at 12.8 µM | 370,000 tested, 0.34% active | AID 720702;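 active = inhibition above the mean of all tested compounds plus 3 SD, set per campaign, cut at about 25% in these data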;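 note: 0% = DMSO with enzyme and 100% = buffer with substrate but no TDP2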
Target sequence (O95551 whole entry, looked up): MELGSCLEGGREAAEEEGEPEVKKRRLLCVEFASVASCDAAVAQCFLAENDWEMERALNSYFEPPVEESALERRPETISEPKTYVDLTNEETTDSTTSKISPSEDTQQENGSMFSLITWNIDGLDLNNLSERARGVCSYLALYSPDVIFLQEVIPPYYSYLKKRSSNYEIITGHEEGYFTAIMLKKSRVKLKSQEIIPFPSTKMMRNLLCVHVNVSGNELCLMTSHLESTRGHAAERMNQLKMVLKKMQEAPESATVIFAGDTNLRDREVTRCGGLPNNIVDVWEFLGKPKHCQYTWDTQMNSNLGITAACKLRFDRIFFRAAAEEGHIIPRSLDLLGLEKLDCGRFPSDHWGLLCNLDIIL
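Test system: human TDP2 enzyme; Input: 120 nM TDP2 per well; Buffer or medium: Mg2+-containing Tris-HCl buffer, pH 7.5; Reagent: 5 mM T5PNP; Dosing: 12.8 µM single point, 1% DMSO; Incubation: reaction 2 h, 37 °C; Detection: p-Nitrophenol epi absorbance; Read-out: % inhibition relative to enzyme-containing and enzyme-free wells; Replicates: single well per compound.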
MBD2 inh = MBD2-methylated oligo binding inhibition. Q9UBB5. TR-FRET, MBD2 binding to methylated oligonucleotide. inhibition, % at 4.4 µM. 370,000 tested, 0.31% active. AID 686964; in the data active = inhibition above about 13%
LEDGF integ inh = blocks HIV-1 LEDGF/p75-dependent DNA integration; 370,000 tested, 0.64% active; inhibition, % at 3.7 µM; AID 743269; TR-FRET IN-LEDGF/p75 DNA integration, Eu/Cy5;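 active = inhibition above the screen-wide mean plus 3 SD, cut at about 13% in these data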;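 note: signal is the Cy5 over europium emission ratio at 671 and 618 nm; 0% = plate median of compound wells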
Rin1 Abl conf = confirmation of inhibitors of human Rin1-Abl interaction; shares compounds with Rin1 Abl inh; TR-FRET Rin1-Abl binding, purified proteins; inhibition, % at 7.35 µM; 1,300 tested, 49% active; AID 602124
GFP quencher = counter-screen for Rin1-Abl inhibitors: GFP fluorescence quenchers; shares compounds with Rin1 Abl inh; inhibitors/quenchers counterscreen; inhibition, % at 6.75 µM; 1,300 tested, 8.5% active; AID 602125;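 note: ABL1-eGFP fusion protein alone without its partner RIN1-SBP; 0% = protein with vehicle and 100% = wells lacking protein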
The depositor's hits bear a star; nt = no result given. Only some compounds are listed: those with a hit (about 1.9% of all), similar ones and a draw of the others. Cut-off read from the data, not from the text of the source, unless noted: active = inhibition above about 6.5%; inactive = the rest.

SMILES	UHRF1 binding	Rin1 Abl inh	TDP2 absorb	MBD2 inh	LEDGF integ inh	Rin1 Abl conf	GFP quencher
COc1ccccc1N(CC(=O)NC1CCCCC1)S(=O)(=O)c1cccs1	4	2	-7	-2	5	nt	nt
CC(=O)Nc1ccc(C(=O)N/N=C/c2ccc(F)cc2)cc1	-2	10*	-8	1	-1	3	-1
CCOc1ccc2[nH]c3ncccc3c(=O)c2c1	-8	-7	13	-8	0	nt	nt
Cc1ccc(-n2nc(C)c3c2OC(N)=C(C#N)C3c2ccncc2)cc1 (configuration not stated)	-8	-3	18	-5	-1	nt	nt
O=C1/C(=C\c2ccc([N+](=O)[O-])cc2)CCc2ccccc21	11	18*	-9	2	4	-1	-1
CCn1c(C)nc2cc(C(=O)N/N=C/c3cccc(OC)c3O)ccc21	-5	0	-15	-5	-9	nt	nt
CCC(=O)NC(c1cccs1)c1cc([N+](=O)[O-])c2cccnc2c1O (configuration not stated)	-5	10*	-1	-4	8	6.3*	9.3*
Nc1nc(N2CCN(C(=O)c3ccco3)CC2)nc2ccccc12	7	8.7*	-12	1	-1	3	0
O=S(=O)(c1ccc(Cl)cc1)N1CCC2(CC1)OCCO2	-1	12*	-3	-5	-2	0	-2
Cc1nc2sc(C(=O)NC3CC3)c(N)c2c(C)c1Cl	-5	nt	-1	-3	-2	nt	nt
O=C(COCc1ccccc1)NC1CCCCN(Cc2ccc(Cl)cc2)C1=O (configuration not stated)	-3	nt	6	2	-3	nt	nt
COc1ccc(CC(=O)OCC(=O)NC(=O)Nc2ccccc2F)cc1	-1	8.9*	1	3	-5	0	-1
CCCCCCn1c(=O)n2n(c1=O)[C@@H]1CN(S(=O)(=O)c3ccc(C)cc3)C[C@]1(O)[C@@H](OC(=O)NC1CCCC1)C2	10	-3	-12	8	2	nt	nt
O=C(Nc1nc(-c2cc(Cl)sc2Cl)cs1)c1ccc(Br)s1	2	6.0*	6	21*	1	-1	0
O=c1cc(-c2ccc(O)c(O)c2)oc2cc(O)c([C@@H]3O[C@H](CO)[C@@H](O)[C@H](O)[C@H]3O)c(O)c12	-4	22*	-3	-4	57*	28*	10*
CCOC(=O)Cc1nc(N2CCN(Cc3cccc4c3OCO4)CC2)c2c(C)c(C(=O)OCC)sc2n1	0	nt	13	-2	2	nt	nt
O=C(Nc1ccccc1Cl)c1ccc2ccccc2c1	3	7.6*	-5	4	-5	-3	0
Cc1cc(C)cc(NC(=O)Nc2cc(-c3ccccc3)nn2C)c1	-4	-2	-4	-1	3	nt	nt
O=C(CCCn1c(=O)c2sccc2n(CC(=O)NCc2ccco2)c1=O)NCc1ccco1	4	-1	8	-6	6	nt	nt
O=C(CSc1nc2ccccc2s1)NC1CCCc2ccccc21 (configuration not stated)	-1	7.5*	10	9	0	-1	1
CCOC(=O)C1(Cc2ccc(OC)cc2)CCN(C(=O)CN2CCCCC2=O)CC1	2	9.9*	3	4	-2	1	-2
O=C(CC1C(=O)NCCN1Cc1c(F)cccc1Cl)NCCCOc1cccnc1 (configuration not stated)	-5	14*	10	-7	-2	12*	-1
COC(=O)c1cc(O)c(O)c(O)c1	5	18*	-3	5	-1	17*	4
O=C(COc1ccccc1)NS(=O)(=O)c1ccc(Cl)cc1	-1	-3	0	2	-2	nt	nt
COc1ccccc1CNc1nc(NCCN2CCNC2=O)c2sccc2n1	-1	12*	7	-4	3	6.9*	-1
